Assay results taken from ChEMBL document CHEMBL3997796 (J Med Chem, 2017).
Calls of active or inactive are those of the source. The calls are words filed in the database; no cut-off is given here.

Tests used:
[1] = target: T1, Ectonucleotide pyrophosphatase/phosphodiesterase family member 7 (Homo sapiens) (UniProt Q6UWV6); assay: Inhibition of ENPP7 (unknown origin) using pNPPC as substrate measured every 2 mins for 1 hr by […]
T1 sequence (whole entry): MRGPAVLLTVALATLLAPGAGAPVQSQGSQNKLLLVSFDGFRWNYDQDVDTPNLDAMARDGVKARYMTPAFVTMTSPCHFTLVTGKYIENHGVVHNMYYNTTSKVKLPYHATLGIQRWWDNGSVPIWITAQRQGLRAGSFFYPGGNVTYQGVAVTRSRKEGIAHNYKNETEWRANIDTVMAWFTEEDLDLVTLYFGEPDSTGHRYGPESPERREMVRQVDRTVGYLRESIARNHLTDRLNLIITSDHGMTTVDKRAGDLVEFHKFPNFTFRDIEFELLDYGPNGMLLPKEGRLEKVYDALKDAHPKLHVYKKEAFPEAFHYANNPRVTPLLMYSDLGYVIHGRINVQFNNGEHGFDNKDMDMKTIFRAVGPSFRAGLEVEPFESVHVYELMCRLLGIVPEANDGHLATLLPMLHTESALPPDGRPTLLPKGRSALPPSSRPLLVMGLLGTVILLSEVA
Method in brief: (§1)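 10 nM ENPP6 or ENPP7, 10 μM pNPPC, compound 0–10 μM, triplicate; ENPP6 buffer 100 mM Tris, 500 mM NaCl, 0.05% Triton pH 9.0; ENPP7 buffer 50 mM Tris, 150 mM NaCl, 10 mM taurocholate pH 8.5; 405 nm absorbance every 2 min for 1 h.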

[2] = target: T2, Glycerophosphocholine cholinephosphodiesterase ENPP6 (Homo sapiens) (UniProt Q6UWR7); assay: Inhibition of ENPP6 (unknown origin) using pNPPC as substrate measured every 2 mins for 1 hr by […]; method in brief: as §1
T2 sequence (whole entry): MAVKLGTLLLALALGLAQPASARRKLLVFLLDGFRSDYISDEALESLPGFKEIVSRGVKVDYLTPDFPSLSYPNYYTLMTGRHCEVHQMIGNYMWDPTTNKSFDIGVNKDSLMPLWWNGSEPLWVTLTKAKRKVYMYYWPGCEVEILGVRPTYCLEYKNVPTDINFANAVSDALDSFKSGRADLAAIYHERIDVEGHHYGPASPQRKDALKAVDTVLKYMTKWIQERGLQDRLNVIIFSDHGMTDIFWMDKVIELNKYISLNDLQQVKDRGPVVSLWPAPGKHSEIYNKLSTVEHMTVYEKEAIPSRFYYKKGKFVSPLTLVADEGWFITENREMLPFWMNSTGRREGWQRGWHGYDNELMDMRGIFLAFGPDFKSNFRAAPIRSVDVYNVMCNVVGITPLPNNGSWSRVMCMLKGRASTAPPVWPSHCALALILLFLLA

[3] = target: T3, Autotaxin (Homo sapiens, UniProt Q13822); assay: Inhibition of recombinant human C-terminal FLAg-tagged ATX nucleotide pyrophosphate phosphatase activity expressed in baculovirus infected sf9 cells using pNP-TMP as substrate measured every 2 mins for 1 hr by fluorescence assay
[4] = target: T3, Autotaxin; assay: Inhibition of ATX (unknown origin) expressed in human A2058 cells assessed as inhibition of LPC-induced cell invasion after 20 hrs by calcein-AM dye based matrigel-mediated Boyden chamber assay
[5] = target: T3, Autotaxin; assay: Inhibition of ATX (unknown origin) expressed in human A2058 cells assessed as inhibition of LPC-induced cell invasion at 10 uM after 20 hrs by calcein-AM dye based matrigel-mediated Boyden chamber assay
[6] = target: T3, Autotaxin; assay: Competitive inhibition of recombinant human C-terminal FLAg-tagged ATX expressed in baculovirus infected sf9 cells using varying levels of FRET based FS-3 substrate at 0.5 to 2 times IC50 measured every 2 mins for 1 hr by Michaelis-Menten plot analysis
[7] = target: T3, Autotaxin; assay: Inhibition of recombinant human C-terminal FLAg-tagged ATX lysophospholipase D activity expressed in baculovirus infected sf9 cells using FRET based FS-3 substrate measured every 2 mins for 1 hr by fluorescence assay
[8] = target: Lysophosphatidic acid receptor 1 (Homo sapiens, UniProt Q92633); assay: Antagonist activity at LPA1 receptor (unknown origin) expressed in rat RH7777 cells assessed as inhibition of LPA-induced intracellular calcium level measured every 3.42 secs for 70 secs by Fura-2-AM dye based fluorescence assay; assay type: functional, cell-based
[9] = target: T4, Lysophosphatidic acid receptor 3 (Homo sapiens) (UniProt Q9UBY5); assay: Antagonist activity at LPA3 receptor (unknown origin) expressed in rat RH7777 cells assessed as inhibition of LPA-induced intracellular calcium level up to 100 uM measured every 3.42 secs for 70 secs by Fura-2-AM dye based fluorescence assay; assay type: functional, cell-based
T4 sequence (whole entry): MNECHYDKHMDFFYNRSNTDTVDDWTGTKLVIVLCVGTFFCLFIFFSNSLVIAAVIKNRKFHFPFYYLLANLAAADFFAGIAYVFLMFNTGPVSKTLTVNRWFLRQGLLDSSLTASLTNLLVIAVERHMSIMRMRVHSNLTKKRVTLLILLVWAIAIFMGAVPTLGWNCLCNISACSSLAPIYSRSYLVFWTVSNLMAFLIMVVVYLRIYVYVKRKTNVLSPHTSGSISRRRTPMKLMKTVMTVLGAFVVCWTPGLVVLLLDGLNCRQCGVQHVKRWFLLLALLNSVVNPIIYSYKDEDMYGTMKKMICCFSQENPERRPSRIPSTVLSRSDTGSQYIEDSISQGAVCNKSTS

[10] = target: Lysophosphatidic acid receptor 5 (Homo sapiens) (UniProt Q9H1C0); assay: Antagonist activity at FLAG-tagged LPA5 receptor (unknown origin) expressed in rat B103 cells assessed as inhibition of LPA-induced intracellular calcium level up to 100 uM measured every 3.42 secs for 70 secs by Fura-2-AM dye based fluorescence assay; assay type: functional, cell-based
[11] = target: Lysophosphatidic acid receptor 4 (Homo sapiens) (UniProt Q99677); assay: Antagonist activity at LPA4 receptor (unknown origin) expressed in CHO cells assessed as inhibition of LPA-induced intracellular calcium level up to 100 uM measured every 3.42 secs for 70 secs by Fura-2-AM dye based fluorescence assay; assay type: functional, cell-based
[12] = target: Lysophosphatidic acid receptor 2 (Homo sapiens) (UniProt Q9HBW0); assay: Antagonist activity at LPA2 receptor (unknown origin) expressed in MEF cells assessed as inhibition of LPA-induced intracellular calcium level up to 100 uM measured every 3.42 secs for 70 secs by Fura-2-AM dye based fluorescence assay; assay type: functional, cell-based
Chain of Lysophosphatidic acid receptor 2 (Homo sapiens) (Q9HBW0 whole entry): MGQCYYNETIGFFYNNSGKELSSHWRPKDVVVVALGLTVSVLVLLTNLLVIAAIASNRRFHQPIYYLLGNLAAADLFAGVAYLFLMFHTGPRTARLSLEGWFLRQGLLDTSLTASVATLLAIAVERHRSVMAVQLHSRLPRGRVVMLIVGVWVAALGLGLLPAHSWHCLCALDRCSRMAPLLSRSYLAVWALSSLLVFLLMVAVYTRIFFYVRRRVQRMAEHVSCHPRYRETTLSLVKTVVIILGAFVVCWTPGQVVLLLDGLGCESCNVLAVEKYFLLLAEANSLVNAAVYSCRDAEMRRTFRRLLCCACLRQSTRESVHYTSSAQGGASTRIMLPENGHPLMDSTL

Chain of Lysophosphatidic acid receptor 1 (Q92633 whole entry): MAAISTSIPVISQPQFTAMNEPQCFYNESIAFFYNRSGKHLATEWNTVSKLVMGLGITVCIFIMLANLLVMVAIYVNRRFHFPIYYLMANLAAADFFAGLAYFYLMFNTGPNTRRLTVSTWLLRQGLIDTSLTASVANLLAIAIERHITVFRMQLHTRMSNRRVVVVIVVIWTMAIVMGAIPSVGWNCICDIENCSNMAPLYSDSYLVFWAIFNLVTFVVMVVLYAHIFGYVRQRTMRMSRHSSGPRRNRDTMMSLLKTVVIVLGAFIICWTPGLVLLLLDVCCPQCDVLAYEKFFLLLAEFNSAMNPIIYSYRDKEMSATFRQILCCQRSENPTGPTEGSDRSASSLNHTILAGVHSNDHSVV
Chain of Lysophosphatidic acid receptor 4 (Homo sapiens) (Q99677 whole entry): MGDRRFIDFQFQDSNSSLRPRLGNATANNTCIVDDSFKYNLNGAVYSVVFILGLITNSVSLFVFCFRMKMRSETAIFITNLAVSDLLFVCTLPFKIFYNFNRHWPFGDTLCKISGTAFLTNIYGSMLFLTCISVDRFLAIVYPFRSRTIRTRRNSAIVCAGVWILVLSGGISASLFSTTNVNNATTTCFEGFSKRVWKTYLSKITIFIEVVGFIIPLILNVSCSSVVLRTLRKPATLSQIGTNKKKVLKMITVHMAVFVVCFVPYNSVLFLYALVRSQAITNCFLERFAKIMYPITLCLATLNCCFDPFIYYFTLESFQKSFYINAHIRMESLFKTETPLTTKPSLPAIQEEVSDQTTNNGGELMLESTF
Chain of Lysophosphatidic acid receptor 5 (Homo sapiens) (Q9H1C0 whole entry): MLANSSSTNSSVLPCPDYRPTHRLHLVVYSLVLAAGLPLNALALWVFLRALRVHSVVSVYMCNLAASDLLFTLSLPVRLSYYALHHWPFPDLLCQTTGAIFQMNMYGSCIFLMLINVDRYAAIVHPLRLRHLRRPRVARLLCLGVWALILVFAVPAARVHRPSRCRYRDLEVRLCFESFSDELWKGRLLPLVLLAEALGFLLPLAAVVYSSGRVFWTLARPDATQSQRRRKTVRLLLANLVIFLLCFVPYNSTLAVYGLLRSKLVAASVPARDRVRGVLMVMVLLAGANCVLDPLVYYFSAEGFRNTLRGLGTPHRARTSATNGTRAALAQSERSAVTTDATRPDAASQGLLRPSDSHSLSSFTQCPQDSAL

SMILES	inhibition [1]	inhibition [2]	inhibition [3]	IC50 [7]	other results
O=S(=O)(Nc1cc(S(=O)(=O)N2CCOCC2)c(Cl)cc1Cl)c1cccc(F)c1	inactive	inactive	inactive	> 1000 nM	
O=C(Nc1c(F)c(F)c(F)c(F)c1F)c1cc(S(=O)(=O)N2CCOCC2)c(Cl)cc1Cl	inactive	inactive	inactive		
O=S(=O)(c1cc(N(S(=O)(=O)c2cccc(F)c2)S(=O)(=O)c2cccc(F)c2)c(Cl)cc1Cl)N1CCOCC1	inactive	inactive	inactive	> 1000 nM	
CN1CCN(S(=O)(=O)c2cc(C(=S)Nc3cc(Cl)c(F)c(Cl)c3)c(Cl)cc2Cl)CC1	inactive	inactive	inactive		
COc1cc(Cl)c(C(=O)Nc2cc(F)c(C(=O)O)c(F)c2)cc1S(=O)(=O)N1CCOCC1	inactive	inactive	inactive	> 1000 nM	
O=C(Nc1cc(Cl)c(Cl)c(Cl)c1)c1cc(S(=O)(=O)N2CCOCC2)c(Cl)cc1Cl	inactive	inactive	inactive	> 1000 nM	
COC(=O)c1c(F)cc(NC(=O)c2cc(S(=O)(=O)N3CCOCC3)c(Cl)cc2Cl)cc1F	inactive	inactive	inactive		
O=S(=O)(c1cc(-c2nc3cccc(F)c3o2)c(Cl)cc1Cl)N1CCOCC1	inactive	inactive	inactive	> 1000 nM	
N#Cc1c(F)cc(NC(=O)c2cc(S(=O)(=O)N3CCOCC3)c(Cl)cc2Cl)cc1F	inactive	inactive	inactive		
O=C(Nc1cc(F)c(F)c(F)c1Br)c1cc(S(=O)(=O)N2CCOCC2)c(Cl)cc1Cl	inactive	inactive	inactive	18 nM	IC50 [8]: Not Active; inhibition [9]: inactive; inhibition [10]: inactive; inhibition [11]: inactive; inhibition [12]: inactive
O=S(=O)(c1cc(C(=S)Nc2cc(Cl)c(F)c(Cl)c2)c(Cl)cc1Cl)N1CCOCC1	inactive	inactive	inactive	98 nM	
COc1cc(NC(=O)c2cc(S(=O)(=O)N3CCOCC3)c(Cl)cc2Cl)cc(OC)c1OC	inactive	inactive	inactive	> 1000 nM	

Continued, in another order:

inhibition [1]	inhibition [2]	inhibition [3]	IC50 [7]	SMILES	other results
inactive	inactive	inactive		CN1CCN(S(=O)(=O)c2cc(C(=O)Nc3cc(Cl)c(F)c(Cl)c3)c(Cl)cc2Cl)CC1	
inactive	inactive	inactive		O=C(Nc1ccc(F)c(F)c1)c1cc(S(=O)(=O)N2CCOCC2)c(Cl)cc1Cl	inhibition [4]: Dose-dependent effect; inhibition [5]: Active; inhibition [6]: Active
inactive	inactive	inactive	> 1000 nM	O=S(=O)(Nc1cc(F)c(F)c(F)c1)c1cc(S(=O)(=O)N2CCOCC2)c(Cl)cc1Cl	
inactive	inactive	inactive	> 1000 nM	O=C(Nc1cc(F)c(F)c(F)c1)c1cc(NN2CCOCC2)c(Cl)cc1Cl	
inactive	inactive	inactive	> 1000 nM	O=S(=O)(Nc1cccc(F)c1)c1cc(S(=O)(=O)N2CCOCC2)c(Cl)cc1Cl	
inactive	inactive	inactive	> 1000 nM	CS(=O)(=O)N(C(=O)c1cc(NN2CCOCC2)c(Cl)cc1Cl)c1cc(F)c(F)c(F)c1	
inactive	inactive	inactive		O=S(=O)(c1cc(C(=S)Nc2cccc(F)c2)c(Cl)cc1Cl)N1CCOCC1	
inactive	inactive	inactive	> 1000 nM	O=S(=O)(c1cc(CNc2ccc(F)c(F)c2)c(Cl)cc1Cl)N1CCOCC1	
inactive	inactive	inactive		O=S(=O)(c1cc(CNc2cc(F)c(F)c(F)c2)c(Cl)cc1Cl)N1CCOCC1	
inactive	inactive	inactive		CN1CCN(S(=O)(=O)c2cc(C(=O)Nc3cc(F)c(F)c(F)c3)c(Cl)cc2Cl)CC1	
inactive	inactive	inactive	70 nM	O=S(=O)(c1cc(C(=S)Nc2ccc(F)c(F)c2)c(Cl)cc1Cl)N1CCOCC1	
inactive	inactive	inactive	> 1000 nM	CN(C(=O)c1cc(S(=O)(=O)N2CCOCC2)c(Cl)cc1Cl)c1cccc(F)c1	
inactive	inactive	inactive	> 1000 nM	O=S(=O)(c1cc(-c2nc3cc(F)c(F)cc3[nH]2)c(Cl)cc1Cl)N1CCOCC1	
